Measured values: ChEMBL document CHEMBL1124800, “9,11-epoxy-9-homoprosta-5-enoic acid analogues as thromboxane A2 receptor antagonists” (J Med Chem, 1990)

What was measured:
Homo sapiens [1] = species on record: Homo sapiens; assay: In vitro inhibition of aggregation of human platelet rich plasma induced by arachidonic acid; assay type: functional; details: read-out: I50
Rattus norvegicus [2] = species on record: Rattus norvegicus; assay: Maximal contraction of rat stomach induced by serotonin at 0.1 uM concentration; assay type: functional
Homo sapiens [3] = species on record: Homo sapiens; assay: In vitro inhibition of aggregation of human platelet rich plasma induced by adenosine diphosphate; assay type: functional; details: read-out: I50
Rattus norvegicus [4] = species on record: Rattus norvegicus; assay: Maximal contraction of rat stomach induced by serotonin at 30 uM concentration; assay type: functional
Summary of the method: (§1)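 Rat stomach strip; test compound concentration giving 50% of the maximal contraction produced by 3.0 × 10⁻⁷ M serotonin (A50). Where reported as a percentage, value is the maximum contraction seen at the stated test concentration. n = 8.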

Rattus norvegicus [5] = species on record: Rattus norvegicus; assay: Concentration required to elicit 50% of the maximal contraction of rat stomach induced by serotonin; assay type: functional; summary of the method: as §1
Rattus norvegicus [6] = species on record: Rattus norvegicus; assay: Maximal contraction of rat stomach induced by serotonin; assay type: functional; summary of the method: as §1
Cavia porcellus = species on record: Cavia porcellus; assay: Competitive antagonism of 11,9-epoxymethano-PGH2-induced contraction in guinea pig trachea; assay type: functional
Rattus norvegicus [7] = species on record: Rattus norvegicus; assay: Competitive antagonism of 11,9-epoxymethano-PGH2-induced contraction in rat aorta; assay type: functional
[8] = target: Thromboxane A2 receptor (Cavia porcellus); assay: Antagonistic activity against Thromboxane A2 receptor in guinea pig trachea in the presence of 11,9-epoxymethano-PGH2; details: read-out: pA2 (converted)
Thromboxane A2 receptor = target: T1, Thromboxane A2 receptor (Rattus norvegicus, UniProt P34978); assay: Antagonistic activity against Thromboxane A2 receptor in rat aorta in the presence of 11,9-epoxymethano-PGH2; assay type: functional, tissue-based
T1 sequence (P34978 whole entry): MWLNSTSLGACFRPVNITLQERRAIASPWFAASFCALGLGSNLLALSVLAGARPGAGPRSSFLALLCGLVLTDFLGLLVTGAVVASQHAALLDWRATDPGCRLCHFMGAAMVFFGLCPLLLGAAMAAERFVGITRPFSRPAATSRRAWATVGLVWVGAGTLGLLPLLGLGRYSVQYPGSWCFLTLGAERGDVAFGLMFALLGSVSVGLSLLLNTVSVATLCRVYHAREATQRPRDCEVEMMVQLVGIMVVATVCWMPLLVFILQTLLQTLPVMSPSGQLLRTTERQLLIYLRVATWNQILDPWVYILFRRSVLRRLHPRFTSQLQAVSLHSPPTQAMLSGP

[9] = target: Thromboxane A2 receptor (Cavia porcellus); assay: Antagonistic activity against Thromboxane A2 receptor in guinea pig trachea in the presence of 9,11-azo-PGH2; details: read-out: I50

Structure (SMILES)	IC50 (Homo sapiens [1])	IC50 (Homo sapiens [3])	further results
C[C@@H](c1ccc(O)cc1)[C@H](O)/C=C/C1C2CCC(O2)C1C/C=C\CCCC(=O)O (some centres undefined)	0.24 µM	950 µM	Contraction (Rattus norvegicus [2]): 21%
C[C@@H](c1ccccc1)[C@H](O)/C=C/[C@@H]1C2CCC(O2)[C@@H]1C/C=C\C/C=C/C(=O)O (some centres undefined)	3.8 µM	–	–
C[C@@H](c1ccccc1)[C@H](O)/C=C/[C@@H]1C2CCC(O2)[C@@H]1C/C=C\CCCc1nnn[nH]1 (some centres undefined)	3.2 µM	–	–
C[C@@H](c1ccccc1)[C@H](O)/C=C/[C@@H]1C2CCC(O2)[C@@H]1C/C=C\COCC(=O)O (some centres undefined)	3.4 µM	–	–
C[C@H](c1ccccc1)[C@H](O)/C=C/C1C2CCC(O2)[C@@H]1C/C=C\CCCC(=O)O (some centres undefined)	730 µM	> 100 µM	–
O=C(O)CCC/C=C\CC1C2CCC(O2)C1/C=C/[C@@H](O)C1CCCCC1 (some centres undefined)	0.4 µM	0.9 µM	Contraction (Rattus norvegicus [4]): 9%
O=C(O)CCC/C=C\CC1C2CCC(O2)C1/C=C/[C@@H](O)CCc1ccccc1 (some centres undefined)	1.2 µM	> 1000 µM	A50 (Rattus norvegicus [5]): 3.7 µM
CC(CC/C=C\C[C@H]1C2CCC(O2)[C@H]1/C=C/[C@@H](O)[C@@H](C)c1ccccc1)C(=O)O (some centres undefined)	25 µM	–	–
C[C@H](c1ccccc1)[C@H](O)/C=C/C1C2CCC(O2)[C@H]1C/C=C\CCCC(=O)O (some centres undefined)	3.1 µM	> 1000 µM	Contraction (Rattus norvegicus [6]): 0%
CCCCC(C)(C)[C@H](O)/C=C/C1C2CCC(O2)C1C/C=C\CCCC(=O)O (some centres undefined)	1.1 µM	> 1000 µM	–
O=C(O)CCC/C=C\CC1C2CCC(O2)C1/C=C/[C@@H](O)COc1ccccc1 (some centres undefined)	–	–	A50 (Rattus norvegicus [5]): 6 µM
C[C@@H](c1ccc(O)c(I)c1)[C@H](O)/C=C/C1C2CCC(O2)C1C/C=C\CCCC(=O)O (some centres undefined)	0.93 µM	> 1000 µM	–
CCCCC[C@H](O)/C=C/C1C2CCC(O2)C1C/C=C\CCCC(=O)O (some centres undefined)	1.7 µM	300 µM	A50 (Rattus norvegicus [5]): 0.4 µM
O=C(O)CCC/C=C\C[C@H]1C2CCC(O2)[C@H]1CNNC(=O)Nc1ccccc1 (some centres undefined)	–	–	Kb (Cavia porcellus): 0.0013 µM; Kb (Rattus norvegicus [7]): 0.00066 µM
C[C@@H](c1ccccc1)[C@H](O)/C=C/[C@@H]1C2CCC(O2)[C@@H]1C/C=C\CCC(C)(C)C(=O)O (some centres undefined)	260 µM	–	–
C[C@@H](c1ccccc1)[C@H](O)/C=C/[C@@H]1C2CCC(O2)[C@@H]1CC/C=C/CCC(=O)O (some centres undefined)	25 µM	–	–
C[C@@H](c1ccccc1)[C@H](O)/C=C/C1C2CCC(O2)C1C/C=C\CCCC(=O)O (some centres undefined)	0.65 µM	> 1000 µM	Kb [8]: 0.01 µM; Kb (Cavia porcellus): 0.0121 µM; Kb (Rattus norvegicus [7]): 0.0135 µM; Contraction (Rattus norvegicus [6]): 0%; Kb (Thromboxane A2 receptor): 0.00794 µM; IC50 [9]: 1.98 µM
CC(C/C=C\C[C@H]1C2CCC(O2)[C@H]1/C=C/[C@@H](O)[C@@H](C)c1ccccc1)CC(=O)O (some centres undefined)	12 µM	–	–
